Experimental data from PMC6007964 (Biochemistry, 2018).
≈ marks a conversion by molar mass, not a printed value. Where two headings read alike, the source gives them in different places.

Tests used:
[1] = tested on: K. pneumoniae UWB116 (NDM-1); conditions: NDM-1-producing K. pneumoniae clinical isolate, cited from earlier work
VIM-2 [2] = target: T1, VIM-2 (Escherichia coli, UniProt Q5U7L7); test: Ki determination, slow-binding progress curves with nitrocefin; assay type: biochemical
Method in brief: (§1)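 Enzyme was added to nitrocefin in excess, with inhibitor dilutions spanning the variable-rate range: IMP-1 60 pM with 25 μM nitrocefin, VIM-2 39.2 pM with 100 μM, NDM-1 600 pM with 15 μM, L1 308 pM with 50 μM. Buffer was 50 mM HEPES pH 7.2, 50 μg/mL BSA, 0.01% Triton X-100, read at 482 nm and 30 °C for 10 min. Progress curves gave kobs; a linear fit of kobs versus [I] gave k–0 and Kiapp, then Ki.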

IMP-1 [3] = target: T2, IMP-1 (Serratia marcescens, UniProt P52699); test: as above; assay type: biochemical
Method in brief: as §1

L1 [4] = target: T3, L1 (Stenotrophomonas maltophilia, UniProt P52700); test: IC50 assay, nitrocefin hydrolysis, 10 min preincubation; assay type: biochemical, S. maltophilia
IMP-1 [5] = target: T2, IMP-1; test: as above; assay type: biochemical
VIM-2 [6] = target: T1, VIM-2; test: as above; assay type: biochemical
NDM-1 [7] = target: T4, NDM-1 (Klebsiella pneumoniae, UniProt C7C422); test: Ki determination, slow-binding progress curves with nitrocefin; assay type: biochemical
Method in brief: as §1

[8] = tested on: MBLs (VIM-2, NDM-1, IMP-1, L1); test: IC50 assay, summary over the MBLs tested; assay type: biochemical
L1 [9] = target: T3, L1; test: Ki determination, slow-binding progress curves with nitrocefin; assay type: biochemical, S. maltophilia
Method in brief: as §1

NDM-1 [10] = target: T4, NDM-1; test: IC50 assay, nitrocefin hydrolysis, 10 min preincubation; assay type: biochemical
C. freundii D571 NDM-1 = test: Meropenem MIC, broth microdilution; assay type: cell-based; conditions: Citrobacter freundii, D571NDM1, read-out: Meropenem MIC
P. putida #UWB24 (VIM-2) = test: Meropenem MIC, broth microdilution, clinical strain; assay type: cell-based; conditions: in the absence of inhibitor
[11] = tested on: S. maltophilia JKWZP (L1, L2); test: Meropenem MIC, broth microdilution, RND pump knockout strain; assay type: cell-based; conditions: Stenotrophomonas maltophilia, read-out: Meropenem MIC
K. pneumoniae Ecl8 NDM-1 = test: Meropenem MIC, broth microdilution; assay type: cell-based; conditions: Klebsiella pneumoniae, ECL8NDM1, read-out: Meropenem MIC
E. coli MG1655 VIM-1 = test: Meropenem MIC, broth microdilution; assay type: cell-based; conditions: Escherichia coli, MG1655, read-out: Meropenem MIC
[12] = tested on: non-MBL-producing C. freundii; conditions: non-MBL-producing strain; cited from earlier work
[13] = tested on: non-MBL-producing K. pneumoniae; conditions: non-MBL-producing strain; cited from earlier work
[14] = tested on: En. aerogenes 15-8358A NDM-1; test: Meropenem MIC, broth microdilution; assay type: cell-based; conditions: Klebsiella aerogenes, read-out: Meropenem MIC
[15] = tested on: E. coli MG1655 vector only; test: Meropenem MIC, broth microdilution; assay type: cell-based; conditions: Escherichia coli, MG1655, read-out: Meropenem MIC
[16] = tested on: S. maltophilia K279a (L1, L2); test: Meropenem MIC, broth microdilution, clinical strain; assay type: cell-based; conditions: Stenotrophomonas maltophilia, read-out: Meropenem MIC
E. coli MG1655 IMP-1 = test: Meropenem MIC, broth microdilution; assay type: cell-based; conditions: Escherichia coli, MG1655, read-out: Meropenem MIC
E. coli MG1655 NDM-1 = test: Meropenem MIC, broth microdilution; assay type: cell-based; conditions: Escherichia coli, MG1655, read-out: Meropenem MIC
[17] = tested on: non-MBL-producing En. aerogenes; conditions: non-MBL-producing strain; cited from earlier work
[18] = tested on: P. aeruginosa UWB78 (VIM-2); test: Meropenem MIC, broth microdilution, clinical strain; assay type: cell-based; conditions: in the absence of inhibitor
[19] = tested on: P. aeruginosa UWB41 (VIM-2); test: as above; assay type: cell-based; conditions: Pseudomonas aeruginosa, read-out: Meropenem MIC

T2 sequence (P52699 19-246, looked up): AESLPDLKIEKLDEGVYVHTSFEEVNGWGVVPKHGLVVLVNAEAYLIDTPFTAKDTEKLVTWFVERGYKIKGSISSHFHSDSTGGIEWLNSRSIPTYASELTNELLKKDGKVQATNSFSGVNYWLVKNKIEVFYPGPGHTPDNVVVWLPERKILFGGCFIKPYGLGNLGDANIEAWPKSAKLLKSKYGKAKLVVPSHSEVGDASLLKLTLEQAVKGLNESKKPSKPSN
T4 sequence (C7C422 29-270, looked up, species assumed): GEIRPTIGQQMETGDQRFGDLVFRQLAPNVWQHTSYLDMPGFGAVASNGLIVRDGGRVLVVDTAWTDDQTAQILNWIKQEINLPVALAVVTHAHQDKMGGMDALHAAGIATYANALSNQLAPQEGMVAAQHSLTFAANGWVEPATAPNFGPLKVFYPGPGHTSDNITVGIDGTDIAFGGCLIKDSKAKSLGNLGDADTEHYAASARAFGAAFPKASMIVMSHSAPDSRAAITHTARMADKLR
T3 sequence (P52700 34-290): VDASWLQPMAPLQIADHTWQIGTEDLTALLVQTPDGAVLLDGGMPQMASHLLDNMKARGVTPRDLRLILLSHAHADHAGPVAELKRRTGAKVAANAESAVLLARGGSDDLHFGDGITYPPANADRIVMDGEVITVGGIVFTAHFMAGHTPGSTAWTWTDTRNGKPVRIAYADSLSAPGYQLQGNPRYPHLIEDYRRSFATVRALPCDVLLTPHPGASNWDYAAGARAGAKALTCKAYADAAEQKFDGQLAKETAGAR

Which “Meropenem MIC” value ([1]; in the presence of 16 mg/L AMA) does the source give for N[C@H](CN[C@H](CN[C@@H](CC(=O)O)C(=O)O)C(=O)O)C(=O)O [AMA, aspergillomarasmine A] here?
Its value is 0.25 mg/L.

What about the “Meropenem MIC” value ([1]; in the presence of 32 mg/L AMA) of the same compound?
The value was < 0.125 mg/L.

For O=C(O)c1cccc(C(N(Cc2ccccc2)C(=O)c2cccs2)P(=O)(O)O)n1 (stereo not shown) [3c, 6-[(N-benzyl-1-thiophen-2-ylformamido)(phosphono)methyl]picolinic acid], which Ki (VIM-2 [2]) is on record?
Its Ki is 0.038 ± 0.009 µM.

And the Ki (IMP-1 [3])?
The Ki was 0.4 ± 0.2 µM.

What about the “Dissociative t1/2 = 2 / k-0” value (IMP-1 [3]; IMP-1) of the same compound?
The value was 25 min.

And the IC50 (L1 [4])?
Its IC50 is 1.57 µM.

And the “potency compared to 3a” value (L1 [4]; IC50, against L1)?
Its value is ~0.9 fold.

What about the IC50 (IMP-1 [5]) of the same compound?
Its IC50 is 2.91 µM.

And the IC50 (VIM-2 [6])?
The IC50 was 0.464 µM.

And the Ki (NDM-1 [7])?
Its Ki is 0.034 ± 0.006 µM.

And the “improved potency compared to 3a” value ([8]; IC50, against NDM-1, VIM-2 and IMP-1)?
Its value is 1.2–2.8 fold.

And the IC50 ([8]; read-out: IC50, range, against NDM-1, VIM-2 and IMP-1)?
Its IC50 is 0.306 to 2.91 µM.

And the Ki (L1 [9])?
Its Ki is 0.4 ± 0.1 µM.

And the IC50 (NDM-1 [10])?
The IC50 was 0.306 µM.

Which MIC (C. freundii D571 NDM-1) does the source give for C[C@@H](O)[C@H]1C(=O)N2C(C(=O)O)=C(S[C@@H]3CN[C@H](C(=O)N(C)C)C3)[C@H](C)[C@H]12 [Meropenem] here?
The MIC was 32 mg/L (≈ 83.4 µM).

And the “Meropenem MIC” value (P. putida #UWB24 (VIM-2))?
Its value is 64 mg L^–1.

What about the MIC [11] of the same compound?
Its MIC is 32 mg/L (≈ 83.4 µM).

And the MIC (K. pneumoniae Ecl8 NDM-1)?
The MIC was > 256 mg/L.

What about the MIC (E. coli MG1655 VIM-1) of the same compound?
Its MIC is 4 mg/L (≈ 10.4 µM).

What about the “Meropenem MIC” value [12] of the same compound?
The value was 0.06 mg/L.

And the “Meropenem MIC” value [13]?
Its value is ≤ 0.25 mg/L.

What about the MIC [14] of the same compound?
The MIC was 64 mg/L (≈ 167 µM).

And the MIC [15]?
The MIC was < 0.25 mg/L.

What about the MIC [16] of the same compound?
Its MIC is 16 mg/L (≈ 41.7 µM).

What about the MIC (E. coli MG1655 IMP-1) of the same compound?
Its MIC is 16 mg/L (≈ 41.7 µM).

And the MIC (E. coli MG1655 NDM-1)?
Its MIC is > 256 mg/L.

And the “Meropenem MIC” value [17]?
Its value is 0.06 mg/L.

And the “Meropenem MIC” value [18]?
The value was 64 mg L^–1.

What about the MIC [19] of the same compound?
Its MIC is 128 mg/L (≈ 334 µM).

Which IC50 (L1 [4]) does the source give for O=C(O)c1ccccn1 [compound 1, 2-picolinic acid] here?
The IC50 was > 100 µM.

And the IC50 (IMP-1 [5])?
The IC50 was > 100 µM.

What about the IC50 (VIM-2 [6]) of the same compound?
Its IC50 is 32.2 µM.

What about the IC50 (NDM-1 [10]) of the same compound?
Its IC50 is > 100 µM.

Which Ki (VIM-2 [2]) does the source give for O=C(O)c1cccc(C(O)P(=O)(O)O)n1 (stereo not shown) [3b, 6-[hydroxy(phosphono)methyl]picolinic acid] here?
Its Ki is 0.61 ± 0.04 µM.

And the “Dissociative t1/2 = 2 / k-0” value (VIM-2 [2]; VIM-2)?
Its value is 6 min.

And the Ki (IMP-1 [3])?
The Ki was 1.5 ± 0.1 µM.

What about the IC50 (L1 [4]) of the same compound?
Its IC50 is 2.05 µM.

What about the IC50 (IMP-1 [5]) of the same compound?
The IC50 was 7.2 µM.

And the IC50 (VIM-2 [6])?
Its IC50 is 1.9 µM.

And the Ki (NDM-1 [7])?
The Ki was 0.078 ± 0.008 µM.

And the Ki (L1 [9])?
Its Ki is 0.4 ± 0.1 µM.

With Cc1cccc(C(=O)O)n1 [compound 2, 6-methylpicolinic acid] as the compound, how does the IC50 (L1 [4]) read?
The IC50 was > 100 µM.

And the IC50 (IMP-1 [5])?
Its IC50 is > 100 µM.

And the IC50 (VIM-2 [6])?
The IC50 was > 100 µM.

What about the IC50 (NDM-1 [10]) of the same compound?
The IC50 was > 100 µM.

For O=P(O)(O)Cc1ccccn1 [compound 4, (pyridin-2-ylmethyl)phosphonic acid], which IC50 (L1 [4]) is on record?
The IC50 was > 1000 µM.

And the IC50 (IMP-1 [5])?
The IC50 was > 100 µM.

What about the IC50 (VIM-2 [6]) of the same compound?
The IC50 was 171 µM.

What about the IC50 (NDM-1 [10]) of the same compound?
Its IC50 is > 1000 µM.
